According to ChEMBL document CHEMBL1177759, “Design and synthesis of disubstituted (4-piperidinyl)-piperazine derivatives as potent acetyl-CoA carboxylase inhibitors” (Bioorg Med Chem Lett, 2010):

Tests used:
Acetyl-CoA carboxylase = Acetyl-CoA carboxylase (Homo sapiens, UniProt Q13085+O00763); assay: Inhibition of human ACC1/2-mediated malonyl-CoA synthesis; type: protein assay
How it was run: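 Partially purified human liver ACC enzymes; read-out is malonyl-CoA synthesis by ACC1/2; IC50 taken as mean of at least two independent experiments.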

[1] = Metabolic stability in human liver microsomes assessed as compound remaining after 15 mins; type: ADME, Microsome; conditions: read-out: Stability
How it was run: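 Compound at […] incubated 15 min at 37 °C with human liver microsomes at 1 mg protein/mL. Cofactors: 1.5 mM glucose-6-phosphate, 0.16 mM NADP, 1 U/mL G6P dehydrogenase. Buffer: 250 mM phosphate, 2.4 mM MgCl2, 69 mM KCl. Parent measured by LC-MS/MS; % remaining relative to 0 min.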

[2] = Permeability by PAMPA method; type: ADME; conditions: read-out: permeability
How it was run: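 Parallel artificial membrane permeation at pH 6.2; effective permeability Pe reported in 10^-6 cm/s.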

[3] = Inhibition of human ACC in HepG2 cells assessed as decrease in fatty acid synthesis by [14C]acetate incorporation assay; type: cell-based
How it was run: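 HepG2 cells; fatty acid synthesis followed as loss of [14C]acetate incorporation into cellular lipids; IC50 derived.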

Row | Structure (SMILES) | IC50 (Acetyl-CoA carboxylase) | further results
1 | CC(=O)N1CCC(C(=O)N2CCC(N3CCN(C(=O)c4cc(-c5ccccc5)nc(-c5ccc6c(c5)c(C)cn6C)c4)CC3)CC2)CC1 | 127 nM | 
2 | CC(=O)N1CCC(C(=O)N2CCC(N3CCN(C(=O)c4cc(-c5ccccc5)nc(-c5ccc6[nH]c(C)c(C)c6c5)c4)CC3)CC2)CC1 | 33 nM | remaining at 0.25 h [1]: 99%
3 | CCc1c(C)[nH]c2ccc(-c3cc(C(=O)N4CCN(C5CCN(C(=O)C6CCN(C(C)=O)CC6)CC5)CC4)cc(-c4ccccc4)n3)cc12 | 169 nM | 
4 | CC(=O)N1CCC(C(=O)N2CCC(N3CCN(C(=O)c4cc(-c5ccccc5)nc(-c5ccc6[nH]c(C)c(C#N)c6c5)c4)CC3)CC2)CC1 | 9.7 nM | 
5 | CC(=O)N1CCC(C(=O)N2CCC(N3CCN(C(=O)c4cc(-c5ccccc5)nc(-c5ccc6[nH]c(CN(C)C)c(C)c6c5)c4)CC3)CC2)CC1 | 8.4 nM | 
6 | CC(=O)N1CCC(C(=O)N2CCC(N3CCN(C(=O)c4cc(-c5ccc(C(F)(F)F)cc5)nc(-c5ccc6[nH]ccc6c5)c4)CC3)CC2)CC1 | 72 nM | 
7 | CC(=O)N1CCC(C(=O)N2CCC(N3CCN(C(=O)c4cc(-c5ccc(C)c(F)c5)nc(-c5ccc6[nH]ccc6c5)c4)CC3)CC2)CC1 | 49 nM | 
8 | CC(=O)N1CCC(C(=O)N2CCC(N3CCN(C(=O)c4cc(-c5ccccc5)nc(-c5ccc6[nH]c(C)cc6c5)c4)CC3)CC2)CC1 | 59 nM | 
9 | CC(=O)N1CCC(C(=O)N2CCC(N3CCN(C(=O)c4cc(-c5ccccc5)nc(-c5ccc6[nH]cc(C)c6c5)c4)CC3)CC2)CC1 | 36 nM | remaining at 0.25 h [1]: 72%
10 | CC(=O)N1CCC(C(=O)N2CCC(N3CCN(C(=O)c4cc(-c5ccccc5)nc(-c5ccc6c(c5)cc(C)n6C)c4)CC3)CC2)CC1 | 117 nM | 
11 | CC(=O)N1CCC(C(=O)N2CCC(N3CCN(C(=O)c4cc(-c5ccccc5)nc(-c5ccc6cn[nH]c6c5)c4)CC3)CC2)CC1 | 57 nM | 
12 | CC(=O)N1CCC(C(=O)N2CCC(N3CCN(C(=O)c4cc(-c5ccccc5)nc(-c5ccc6c(c5)CC(=O)N6)c4)CC3)CC2)CC1 | 54 nM | 
13 | CC(=O)N1CCC(C(=O)N2CCC(N3CCN(C(=O)c4cc(-c5cccc(F)c5)nc(-c5ccc6[nH]ccc6c5)c4)CC3)CC2)CC1 | 33 nM | Papp [2]: 19.9 ×10⁻⁶ cm/s
14 | CC(=O)N1CCC(C(=O)N2CCC(N3CCN(C(=O)c4cc(-c5cccc(C)c5)nc(-c5ccc6[nH]ccc6c5)c4)CC3)CC2)CC1 | 37 nM | Papp [2]: 28.1 ×10⁻⁶ cm/s
15 | COc1cccc(-c2cc(C(=O)N3CCN(C4CCN(C(=O)C5CCN(C(C)=O)CC5)CC4)CC3)cc(-c3ccc4[nH]ccc4c3)n2)c1 | 32 nM | 
16 | COc1ccc(-c2cc(C(=O)N3CCN(C4CCN(C(=O)C5CCN(C(C)=O)CC5)CC4)CC3)cc(-c3ccc4[nH]ccc4c3)n2)cc1 | 21 nM | Papp [2]: 21.5 ×10⁻⁶ cm/s
17 | CC(=O)N1CCC(C(=O)N2CCC(N3CCN(C(=O)c4cc(-c5cccc(C(F)(F)F)c5)nc(-c5ccc6[nH]ccc6c5)c4)CC3)CC2)CC1 | 100 nM | 
18 | CC(=O)N1CCC(C(=O)N2CCC(N3CCN(C(=O)c4cc(-c5ccccc5)nc(-c5ccc(CCO)cc5)c4)CC3)CC2)CC1 | 27 nM | IC50 [3]: 1620 nM
19 | CC(=O)N1CCC(C(=O)N2CCC(N3CCN(C(=O)c4cc(-c5ccccc5)nc(-c5ccc(OCCO)cc5)c4)CC3)CC2)CC1 | 47 nM | 
20 | CC(=O)N1CCC(C(=O)N2CCC(N3CCN(C(=O)c4cc(-c5ccccc5)nc(-c5ccc(CCCO)cc5)c4)CC3)CC2)CC1 | 70 nM | 
21 | CC(=O)N1CCC(C(=O)N2CCC(N3CCN(C(=O)c4cc(-c5ccccc5)nc(-c5ccc6[nH]ccc6c5)c4)CC3)CC2)CC1 | 55 nM | remaining at 0.25 h [1]: 64%; Papp [2]: 46.5 ×10⁻⁶ cm/s
22 | CC(=O)N1CCC(C(=O)N2CCC(N3CCN(C(=O)c4cc(-c5ccccc5)nc(-c5ccc6[nH]ncc6c5)c4)CC3)CC2)CC1 | 42 nM | 

Further lines, with some results ahead:

Row | IC50 (Acetyl-CoA carboxylase) | Structure (SMILES) | further results
23 | 105 nM | CC(=O)N1CCC(C(=O)N2CCC(N3CCN(C(=O)c4cc(-c5ccccc5)nc(-c5ccc6c(c5)c(C)c(C)n6C)c4)CC3)CC2)CC1 | 
24 | 30 nM | COc1ccc(-c2cc(C(=O)N3CCN(C4CCN(C(=O)C5CCN(C(C)=O)CC5)CC4)CC3)cc(-c3ccc4[nH]ccc4c3)n2)cc1OC | 
25 | 69 nM | CC(=O)N1CCC(C(=O)N2CCC(N3CCN(C(=O)c4cc(-c5ccccc5)nc(-c5ccc6c(ccn6C)c5)c4)CC3)CC2)CC1 | remaining at 0.25 h [1]: 85%
26 | 48 nM | CC(=O)N1CCC(C(=O)N2CCC(N3CCN(C(=O)c4cc(-c5ccc(F)cc5)nc(-c5ccc6[nH]ccc6c5)c4)CC3)CC2)CC1 | Papp [2]: 44.3 ×10⁻⁶ cm/s
27 | 30 nM | CC(=O)N1CCC(C(=O)N2CCC(N3CCN(C(=O)c4cc(-c5ccc(C)cc5)nc(-c5ccc6[nH]ccc6c5)c4)CC3)CC2)CC1 | Papp [2]: 39.8 ×10⁻⁶ cm/s
28 | 80 nM | CC(=O)N1CCC(C(=O)N2CCC(N3CCN(C(=O)c4cc(-c5ccccc5)nc(-c5ccc(C(N)=O)cc5)c4)CC3)CC2)CC1 | 
29 | 75 nM | CC(=O)N1CCC(C(=O)N2CCC(N3CCN(C(=O)c4cc(-c5ccccc5)nc(-c5ccc(CC(=O)O)cc5)c4)CC3)CC2)CC1 | 
30 | 47 nM | CC(=O)N1CCC(C(=O)N2CCC(N3CCN(C(=O)c4cc(-c5ccccc5)nc(-c5ccc6cc[nH]c6c5)c4)CC3)CC2)CC1 | 
31 | 47 nM | CC(=O)N1CCC(C(=O)N2CCC(N3CCN(C(=O)c4cc(-c5ccccc5)nc(-c5ccc(O)cc5)c4)CC3)CC2)CC1 | 
32 | 47 nM | CC(=O)N1CCC(C(=O)N2CCC(N3CCN(C(=O)c4cc(-c5ccccc5)nc(-c5cccc(CO)c5)c4)CC3)CC2)CC1 | 
33 | 42 nM | CC(=O)N1CCC(C(=O)N2CCC(N3CCN(C(=O)c4cc(-c5ccccc5)nc(-c5ccc(CO)cc5)c4)CC3)CC2)CC1 | 
